In ChEMBL document CHEMBL1147069, “Gambogic amide, a selective agonist for TrkA receptor that possesses robust neurotrophic activity, prevents neuronal cell death” (Proc Natl Acad Sci U S A, 2007):
Active and inactive are the calls of the source. The rule behind the calls is not given here.

Assays:
PC-12 [1] = test: Induction of neurite outgrowth in rat PC12 cells at 0.5 uM after 5 days; format: functional, cell-based
How it was run: (§1)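 PC12 cells were seeded at 1 × 10^4 per well on poly-L-lysine and grown 24 h, then treated with compounds (0.5 μM, or 10–50 nM in dose series) or NGF for 5 days, with medium replenished every other day. Neurites were counted as processes longer than two cell bodies. Three independent experiments.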

SN56 = test: Suppression of staurosporine-initiated apoptosis in mouse SN56 cells at 0.5 uM; format: functional, cell-based
How it was run: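 Murine SN56 basal forebrain cells and their rat-TrkA stably transfected line T17 (DMEM, 1 mM pyruvate, 10% FBS; T17 with 300 μg/ml G418). Cells were preincubated with 0.5 μM compound, then given 1 μM staurosporine for 9 h. Apoptosis was read with the caspase-3-activated dye MR(DEVD)2 (10 μM, last hour) plus Hoechst counterstain after fixation. Three independent experiments, mean ± SD.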

[2] = molecular target: High affinity nerve growth factor receptor (Rattus norvegicus) (UniProt P35739); test: Induction of TrkA phosphorylation in rat hippocampal neurons at 0.5 uM after 30 mins; format: tissue-based; conditions: Hippocampus
How it was run: (§2)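 Primary hippocampal neurons were treated with 0.5 μM compounds for 30 min; lysates were immunoblotted with anti-phospho-Trk Y490 antibody. Repeated more than three times.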

TrkB-stable [3] = test: Induction of PI3K signaling activation in TrkB-stable cells; format: cell-based
TrkB-stable [4] = test: Induction of MAPK signaling activation in TrkB-stable cells; format: cell-based
[5] = Suppression of staurosporine-initiated apoptosis in mouse T17 cells at 0.5 uM
T17 [6] = test: Induction of MAPK phosphorylation in mouse T17 cells
[7] = molecular target: High affinity nerve growth factor receptor (Rattus norvegicus) (UniProt P35739); test: Induction of Akt phosphorylation in rat primary hippocampal neurons; format: tissue-based; conditions: Hippocampus
How it was run: (§3)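 Hippocampal neurons were given 0.5 μM compound for 5–180 min (time course), or a dose range for 30 min, with 50 ng/ml NGF for comparison. Akt phosphorylation was detected by immunoblotting with phospho-Akt (473/308) antibodies.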

T17 [8] = test: […] in staurosporine-initiated apoptosis in mouse T17 cells at 0.5 uM
Rattus norvegicus [9] = test: Neuroprotective effect in rat MCAO model assessed as decrease in cerebral blood flow at 2 mg/kg within 5 mins; format: functional, Brain; design: scale not given: the % may be the effect or the level left
How it was run: (§4)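 Adult male rats underwent 2 h transient MCAO; vehicle or 2 mg/kg was given 5 min before reperfusion onset. Relative cerebral blood flow over ipsilateral parietal cortex was measured by laser-Doppler flowmetry versus preischemic levels. Values are mean ± SD, compared by Student's t test.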

Rattus norvegicus [10] = test: Neuroprotective effect in rat MCAO model assessed as increase in cerebral blood flow at 2 mg/kg after 120 mins of filament withdrawal; format: functional, Brain; how it was run: as §4
Hippocampal neurone [11] = test: Neuroprotective effect in glutamate-induced cell death in rat hippocampal neurons after 30 mins; format: functional, tissue-based; conditions: Hippocampus
How it was run: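 Primary hippocampal neurons were pretreated with compounds for 30 min, then exposed to 50 μM glutamate for 16 h. Apoptosis was quantified with the MR(DEVD)2 caspase-3 dye; NGF served as positive control. Three independent experiments, mean ± SD.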

[12] = molecular target: High affinity nerve growth factor receptor (Homo sapiens) (UniProt P04629); test: Stimulation of TrkA dimerization co-transfected in HEK293 cells at 0.5 uM after 30 mins by immunoblotting analysis in presence of green fluorescent protein; format: cell-based
How it was run: (§5)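 HEK293 cells were cotransfected with GFP-TrkA plus HA-TrkA or HA-TrkB, then treated with 0.5 μM compound for 30 min. GFP-TrkA was immunoprecipitated with anti-GFP and coprecipitated receptor detected by anti-HA immunoblot.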

[13] = molecular target: High affinity nerve growth factor receptor (Homo sapiens) (UniProt P04629); test: Binding affinity to recombinant GST-TrkA
How it was run: (§6)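 Recombinant GST-TrkA, GST-TrkB or GST-TrkC proteins tested in an in vitro binding assay with the compounds; experiments were repeated more than three times.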

[14] = molecular target: BDNF/NT-3 growth factors receptor (Homo sapiens) (UniProt Q16620); test: Binding affinity to recombinant GST-TrkB; how it was run: as §6
[15] = molecular target: NT-3 growth factor receptor (Homo sapiens) (UniProt Q16288); test: Binding affinity to recombinant GST-TrkC; how it was run: as §6
[16] = molecular target: Mitogen-activated protein kinase 3 (Homo sapiens) (UniProt P27361); test: Induction of ERK1 phosphorylation
[17] = molecular target: Mitogen-activated protein kinase 1 (Homo sapiens) (UniProt P28482); test: Induction of ERK2 phosphorylation
[18] = molecular target: High affinity nerve growth factor receptor (Homo sapiens) (UniProt P04629); test: Binding affinity to TrkA
How it was run: (§7)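 GFP-tagged TrkA (wild-type or kinase-dead) expressed in transfected HEK293 cells; lysates bound to gambogic amide immobilised on Affi-Gel 102 through an amide bond. For Kd, TrkA-loaded beads were competed with increasing free compound. After extensive washing, bead-bound protein was immunoblotted with anti-GFP and quantitated densitometrically.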

[19] = molecular target: High affinity nerve growth factor receptor (Homo sapiens) (UniProt P04629); test: Binding affinity to TrkA kinase; how it was run: as §7
[20] = molecular target: BDNF/NT-3 growth factors receptor (Homo sapiens) (UniProt Q16620); test: Binding affinity to TrkB
[21] = molecular target: NT-3 growth factor receptor (Homo sapiens) (UniProt Q16288); test: Binding affinity to TrkC
[22] = molecular target: High affinity nerve growth factor receptor (Rattus norvegicus) (UniProt P35739); test: Induction of Akt phosphorylation in rat primary hippocampal neurons at 0.5 uM; conditions: Hippocampus, TDE = time-dependent effect; how it was run: as §3
[23] = molecular target: High affinity nerve growth factor receptor (Rattus norvegicus) (UniProt P35739); test: Induction of Akt phosphorylation in rat primary hippocampal neurons after 30 mins; format: tissue-based; conditions: Hippocampus; how it was run: as §3
PC-12 [24] = test: Induction of neurite outgrowth in rat PC12 cells; format: functional, cell-based; how it was run: as §1
PC-12 [25] = test: Blockade of induction of neurite outgrowth in rat PC12 cells in presence of K252a; format: functional, cell-based
Mus musculus [26] = test: Neuroprotective effect on C57BL/6 mouse hippocampal CA1 region assessed as decrease in kainic acid-induced neuronal cell death at 2 mg/kg, sc after 5 days; format: functional; design: scale not given: the % may be the effect or the level left; conditions: route subcutaneous
How it was run: (§8)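 C57BL/6 mice were given 2 mg/kg s.c., followed by 25 mg/kg kainic acid. After 5 days, mice were perfused and 5 μm brain sections cut. Hippocampal apoptosis was quantified by TUNEL with DAPI counterstain.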

Mus musculus [27] = test: Neuroprotective effect on C57BL/6 mouse hippocampal CA3 region assessed as decrease in kainic acid-induced neuronal cell death at 2 mg/kg, sc after 5 days; format: functional; design: scale not given: the % may be the effect or the level left; conditions: route subcutaneous; how it was run: as §8
HEK293 = test: Stimulation of TrkA and TrkB dimerization co-transfected in HEK293 cells at 0.5 uM after 30 mins by immunoblotting analysis; format: cell-based; how it was run: as §5
[28] = molecular target: Tumor necrosis factor receptor superfamily member 16 (Homo sapiens) (UniProt P08138); test: Binding affinity to p75NTR
[29] = molecular target: Receptor tyrosine-protein kinase erbB-3 (Homo sapiens) (UniProt P21860); test: Binding affinity to ErbB3
[30] = molecular target: Epidermal growth factor receptor (Homo sapiens) (UniProt P00533); test: Binding affinity to EGFR
Hippocampal neurone [31] = test: Neuroprotective effect in oxygen-glucose deprivation triggered cell death in rat hippocampal neurons after 30 mins; format: functional, tissue-based; conditions: Hippocampus
How it was run: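 Primary hippocampal neurons were pretreated with compounds or NGF 30 min before oxygen–glucose deprivation; apoptosis was assayed 3 h later, including a dose titration. Three independent experiments, mean ± SD.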

[32] = molecular target: High affinity nerve growth factor receptor (Rattus norvegicus) (UniProt P35739); test: Induction of TrkA tyrosine phosphorylation in rat hippocampal neurons at 0.5 uM after 30 mins by immunoblotting staining; format: tissue-based; conditions: Hippocampus; how it was run: as §2
Rattus norvegicus [33] = organism: Rattus norvegicus; test: Induction of TrkA Y751 tyrosine phosphorylation in rat hippocampal neurons at 0.5 uM after 30 mins by immunoblotting staining; format: tissue-based; conditions: Hippocampus
Rattus norvegicus [34] = organism: Rattus norvegicus; test: Reversal of TrkA Y490 phosphorylation in rat hippocampal neurons at 0.5 uM after 30 mins in presence of K252a; format: tissue-based; conditions: Hippocampus
Rattus norvegicus [35] = organism: Rattus norvegicus; test: Reversal of TrkA Y751 phosphorylation in rat hippocampal neurons at 0.5 uM after 30 mins in presence of K252a; format: tissue-based; conditions: Hippocampus
[36] = molecular target: High affinity nerve growth factor receptor (Rattus norvegicus) (UniProt P35739); test: Reversal of TrkA phosphorylation in rat hippocampal neurons at 0.5 uM after 30 mins in presence of K252a; format: tissue-based; conditions: Hippocampus
[37] = molecular target: High affinity nerve growth factor receptor (Homo sapiens) (UniProt P04629); test: Induction of TrkA tyrosine phosphorylation in transfected HEK293 cells; format: cell-based
[38] = molecular target: BDNF/NT-3 growth factors receptor (Homo sapiens) (UniProt Q16620); test: Induction of TrkB tyrosine phosphorylation in transfected HEK293 cells; format: cell-based
[39] = molecular target: NT-3 growth factor receptor (Homo sapiens) (UniProt Q16288); test: Induction of TrkC tyrosine phosphorylation in transfected HEK293 cells; format: cell-based
[40] = molecular target: RAC-alpha serine/threonine-protein kinase (Mus musculus) (UniProt P31750); test: Induction of Akt phosphorylation in mouse T17 cells
[41] = molecular target: Mitogen-activated protein kinase 3 (Mus musculus) (UniProt Q63844); test: Induction of ERK1 phosphorylation in mouse T17 cells
[42] = molecular target: Mitogen-activated protein kinase 1 (Mus musculus) (UniProt P63085); test: Induction of ERK2 phosphorylation in mouse T17 cells

Sequence of High affinity nerve growth factor receptor (Homo sapiens) (P04629 33-796 limits assumed): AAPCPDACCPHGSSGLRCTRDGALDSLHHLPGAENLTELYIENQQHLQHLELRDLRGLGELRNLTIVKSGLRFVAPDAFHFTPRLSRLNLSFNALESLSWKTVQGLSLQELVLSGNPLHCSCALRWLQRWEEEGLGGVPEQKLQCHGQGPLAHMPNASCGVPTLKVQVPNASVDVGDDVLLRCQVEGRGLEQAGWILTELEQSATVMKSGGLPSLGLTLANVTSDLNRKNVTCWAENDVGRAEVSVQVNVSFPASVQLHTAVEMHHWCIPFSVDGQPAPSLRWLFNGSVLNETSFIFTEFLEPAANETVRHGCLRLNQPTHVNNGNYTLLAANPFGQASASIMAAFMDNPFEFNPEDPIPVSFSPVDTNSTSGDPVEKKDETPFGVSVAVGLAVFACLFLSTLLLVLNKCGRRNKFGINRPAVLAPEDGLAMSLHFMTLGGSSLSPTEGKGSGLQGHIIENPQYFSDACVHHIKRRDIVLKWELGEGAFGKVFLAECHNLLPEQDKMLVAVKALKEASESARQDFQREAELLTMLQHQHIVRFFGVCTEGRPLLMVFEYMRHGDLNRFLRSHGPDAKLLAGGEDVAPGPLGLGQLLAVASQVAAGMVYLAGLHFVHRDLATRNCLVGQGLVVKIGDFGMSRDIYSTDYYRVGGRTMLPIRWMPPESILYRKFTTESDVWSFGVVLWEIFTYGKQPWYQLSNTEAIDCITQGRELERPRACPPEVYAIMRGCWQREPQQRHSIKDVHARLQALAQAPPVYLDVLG
Sequence of High affinity nerve growth factor receptor (Rattus norvegicus) (P35739 whole entry): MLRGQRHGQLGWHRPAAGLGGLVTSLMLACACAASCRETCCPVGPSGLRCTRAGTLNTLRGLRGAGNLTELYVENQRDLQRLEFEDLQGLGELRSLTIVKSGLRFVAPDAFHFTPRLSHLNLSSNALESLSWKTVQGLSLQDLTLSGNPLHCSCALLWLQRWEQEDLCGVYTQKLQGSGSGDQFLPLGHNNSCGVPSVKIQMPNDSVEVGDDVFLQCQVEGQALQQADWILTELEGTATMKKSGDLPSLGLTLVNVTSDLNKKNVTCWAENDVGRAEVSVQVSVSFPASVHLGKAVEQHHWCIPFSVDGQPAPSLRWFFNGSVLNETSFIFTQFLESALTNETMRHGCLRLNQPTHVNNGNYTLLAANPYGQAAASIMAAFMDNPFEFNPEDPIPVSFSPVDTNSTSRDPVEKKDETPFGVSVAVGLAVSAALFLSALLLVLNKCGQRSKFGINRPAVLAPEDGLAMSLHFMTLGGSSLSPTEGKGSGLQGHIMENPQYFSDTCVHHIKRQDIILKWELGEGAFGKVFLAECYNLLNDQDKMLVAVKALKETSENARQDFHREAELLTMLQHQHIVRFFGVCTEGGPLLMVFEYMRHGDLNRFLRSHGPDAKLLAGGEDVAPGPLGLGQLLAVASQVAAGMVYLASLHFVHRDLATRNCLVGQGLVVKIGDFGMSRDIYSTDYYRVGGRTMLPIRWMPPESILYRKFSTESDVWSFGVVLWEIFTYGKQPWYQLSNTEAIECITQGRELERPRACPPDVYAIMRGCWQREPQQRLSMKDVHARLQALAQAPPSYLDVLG
Sequence of NT-3 growth factor receptor (Homo sapiens) (Q16288 32-839 limits assumed): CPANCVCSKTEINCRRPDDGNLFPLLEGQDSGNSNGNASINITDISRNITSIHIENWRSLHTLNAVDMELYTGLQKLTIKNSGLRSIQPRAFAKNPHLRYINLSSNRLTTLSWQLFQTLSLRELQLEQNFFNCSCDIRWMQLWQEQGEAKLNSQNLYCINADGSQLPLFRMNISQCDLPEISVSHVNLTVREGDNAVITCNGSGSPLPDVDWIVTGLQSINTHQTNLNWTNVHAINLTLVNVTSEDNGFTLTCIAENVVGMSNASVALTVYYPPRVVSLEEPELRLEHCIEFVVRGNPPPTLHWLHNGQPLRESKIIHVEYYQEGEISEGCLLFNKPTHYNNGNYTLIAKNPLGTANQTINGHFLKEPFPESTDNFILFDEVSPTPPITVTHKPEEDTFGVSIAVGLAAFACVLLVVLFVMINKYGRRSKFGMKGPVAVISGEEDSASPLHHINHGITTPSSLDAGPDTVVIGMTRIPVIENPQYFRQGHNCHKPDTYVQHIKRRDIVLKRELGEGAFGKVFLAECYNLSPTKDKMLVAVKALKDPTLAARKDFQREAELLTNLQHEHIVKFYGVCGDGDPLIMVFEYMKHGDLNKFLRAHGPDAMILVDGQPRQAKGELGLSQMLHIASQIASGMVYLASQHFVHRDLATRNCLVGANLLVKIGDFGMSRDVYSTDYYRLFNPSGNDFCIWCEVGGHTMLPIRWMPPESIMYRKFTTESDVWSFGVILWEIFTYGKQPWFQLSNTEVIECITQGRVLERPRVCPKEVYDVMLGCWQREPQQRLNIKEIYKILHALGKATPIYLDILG
Sequence of BDNF/NT-3 growth factors receptor (Homo sapiens) (Q16620 32-822 limits assumed): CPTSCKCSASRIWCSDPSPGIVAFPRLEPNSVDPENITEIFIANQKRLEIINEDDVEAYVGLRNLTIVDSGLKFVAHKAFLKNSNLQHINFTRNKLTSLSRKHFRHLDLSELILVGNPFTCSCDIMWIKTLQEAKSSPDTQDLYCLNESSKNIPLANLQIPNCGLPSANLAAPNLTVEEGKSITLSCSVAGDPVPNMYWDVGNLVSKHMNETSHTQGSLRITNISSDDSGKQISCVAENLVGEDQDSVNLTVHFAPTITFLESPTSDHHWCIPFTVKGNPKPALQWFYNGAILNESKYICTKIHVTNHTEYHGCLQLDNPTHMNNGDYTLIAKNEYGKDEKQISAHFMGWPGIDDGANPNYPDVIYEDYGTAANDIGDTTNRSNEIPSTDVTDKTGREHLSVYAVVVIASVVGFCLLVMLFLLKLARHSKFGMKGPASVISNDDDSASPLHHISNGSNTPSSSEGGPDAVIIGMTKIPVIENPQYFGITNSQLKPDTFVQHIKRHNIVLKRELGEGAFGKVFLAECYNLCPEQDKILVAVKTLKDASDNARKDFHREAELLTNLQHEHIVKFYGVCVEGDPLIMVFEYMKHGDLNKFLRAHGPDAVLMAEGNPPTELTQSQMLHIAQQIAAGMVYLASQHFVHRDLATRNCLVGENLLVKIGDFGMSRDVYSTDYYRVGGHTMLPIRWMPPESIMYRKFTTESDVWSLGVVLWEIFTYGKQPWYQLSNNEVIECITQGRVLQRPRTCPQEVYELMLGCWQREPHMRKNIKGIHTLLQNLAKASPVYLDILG
Sequence of Mitogen-activated protein kinase 3 (Homo sapiens) (P27361 whole entry): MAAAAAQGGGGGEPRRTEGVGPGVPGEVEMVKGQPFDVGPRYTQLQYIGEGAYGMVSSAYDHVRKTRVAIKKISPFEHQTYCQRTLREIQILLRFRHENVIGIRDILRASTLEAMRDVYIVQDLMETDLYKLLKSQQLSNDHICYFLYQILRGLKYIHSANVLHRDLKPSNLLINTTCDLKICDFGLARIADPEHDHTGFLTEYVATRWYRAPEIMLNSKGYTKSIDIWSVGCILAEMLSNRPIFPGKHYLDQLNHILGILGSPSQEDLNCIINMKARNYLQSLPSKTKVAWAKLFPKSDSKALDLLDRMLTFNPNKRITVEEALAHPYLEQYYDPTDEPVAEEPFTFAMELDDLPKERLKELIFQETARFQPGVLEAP
Sequence of Mitogen-activated protein kinase 1 (Homo sapiens) (P28482 whole entry): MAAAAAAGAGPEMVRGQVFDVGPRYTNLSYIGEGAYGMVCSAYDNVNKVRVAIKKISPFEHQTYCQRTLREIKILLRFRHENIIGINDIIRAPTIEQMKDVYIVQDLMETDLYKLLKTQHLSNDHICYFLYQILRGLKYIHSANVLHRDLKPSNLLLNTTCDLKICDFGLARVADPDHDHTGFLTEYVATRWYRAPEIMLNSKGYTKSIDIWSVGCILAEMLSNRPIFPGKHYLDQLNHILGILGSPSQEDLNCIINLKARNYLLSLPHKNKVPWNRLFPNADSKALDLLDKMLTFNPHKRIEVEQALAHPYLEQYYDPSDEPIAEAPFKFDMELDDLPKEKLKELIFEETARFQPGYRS
Sequence of Mitogen-activated protein kinase 3 (Mus musculus) (Q63844 whole entry, looked up): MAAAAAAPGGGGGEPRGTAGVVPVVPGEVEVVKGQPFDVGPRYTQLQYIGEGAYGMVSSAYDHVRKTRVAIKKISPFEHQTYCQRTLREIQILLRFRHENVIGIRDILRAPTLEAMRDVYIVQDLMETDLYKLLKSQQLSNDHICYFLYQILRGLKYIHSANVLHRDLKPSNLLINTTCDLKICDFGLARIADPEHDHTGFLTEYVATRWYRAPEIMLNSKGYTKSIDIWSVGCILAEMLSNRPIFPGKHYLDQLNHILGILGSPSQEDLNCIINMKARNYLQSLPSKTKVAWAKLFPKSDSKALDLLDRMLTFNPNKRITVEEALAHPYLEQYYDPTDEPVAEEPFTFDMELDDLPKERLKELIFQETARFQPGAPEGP
Sequence of RAC-alpha serine/threonine-protein kinase (Mus musculus) (P31750 whole entry, looked up): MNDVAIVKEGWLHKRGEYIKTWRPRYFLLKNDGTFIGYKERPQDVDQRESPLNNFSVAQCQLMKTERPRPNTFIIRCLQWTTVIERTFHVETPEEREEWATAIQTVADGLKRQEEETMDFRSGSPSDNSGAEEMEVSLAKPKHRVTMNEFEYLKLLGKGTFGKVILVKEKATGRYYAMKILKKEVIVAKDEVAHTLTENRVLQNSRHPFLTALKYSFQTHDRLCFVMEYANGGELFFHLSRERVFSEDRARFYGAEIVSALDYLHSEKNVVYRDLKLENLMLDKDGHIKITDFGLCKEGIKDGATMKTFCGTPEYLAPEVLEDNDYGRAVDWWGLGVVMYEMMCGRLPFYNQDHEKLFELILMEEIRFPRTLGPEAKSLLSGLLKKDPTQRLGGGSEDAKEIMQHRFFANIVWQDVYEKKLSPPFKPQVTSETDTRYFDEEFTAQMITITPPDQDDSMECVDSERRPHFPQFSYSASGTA

COC(=O)/C(C)=C\C[C@@]12OC(C)(C)C3C[C@@H](C=C4C(=O)c5c(OC)c6c(c(CC=C(C)C)c5O[C@]431)O[C@](C)(CCC=C(C)C)C=C6)C2=O
Activity (PC-12 [1]): inactive | Activity (SN56): Active | Activity [2]: inactive | Activity (TrkB-stable [3]): Active | Activity (TrkB-stable [4]): Active | EC50 [5]: 120 nM

CC(C)=CCC[C@]1(C)C=Cc2c(O)c3c(c(CC=C(C)C)c2O1)O[C@]12C(=C[C@@H]4CC1C(C)(C)O[C@@]2(C/C=C(/C)C(=O)O)C4O)C3=O (some centres undefined)
Activity (PC-12 [1]): Active | Activity (SN56): Active | Activity [2]: inactive | Activity (TrkB-stable [3]): Active | Activity (TrkB-stable [4]): Active | EC50 [5]: 200 nM

CC(=O)Oc1c2c(c(CC=C(C)C)c3c1C(=O)C1=C[C@@H]4CC5C(C)(C)O[C@@](C/C=C(\C)C(=O)O)(C4=O)[C@@]15O3)O[C@](C)(CCC=C(C)C)C=C2
Activity (SN56): Active | Activity [2]: inactive | Activity (TrkB-stable [3]): Active | Activity (TrkB-stable [4]): Active

CC(C)=CCC[C@]1(C)C=Cc2c(O)c3c(c(CC=C(C)C)c2O1)O[C@]12C(C[C@@H]4CC1C(C)(C)O[C@@]2(C/C=C(/C)C(=O)O)C4O)C3=O (some centres undefined)
Activity (SN56): Active | Activity [2]: inactive | Activity (TrkB-stable [3]): Active | Activity (TrkB-stable [4]): Active | Activity (T17 [6]): inactive

CC(C)CCC[C@]1(C)C=Cc2c(O)c3c(c(CCC(C)C)c2O1)O[C@]12C(C[C@@H]4CC1C(C)(C)O[C@@]2(CCC(C)C(=O)O)C4O)C3=O (some centres undefined)
Activity [7]: Active | Activity (SN56): Active | Activity [2]: inactive | Activity (TrkB-stable [3]): Active | Activity (TrkB-stable [4]): Active | Activity (T17 [6]): inactive | Activity (T17 [8]): Active

CC(C)=CCC[C@]1(C)C=Cc2c(O)c3c(c(CC=C(C)C)c2O1)O[C@]12C(=C[C@@H]4C[C@H]1C(C)(C)O[C@@]2(C/C=C(/C)C(=O)O)C4=O)C3=O [GAMBOGIC ACID]
Activity [7]: Active | Activity (PC-12 [1]): inactive | Activity (Rattus norvegicus [9]): 24.41% | Activity (Rattus norvegicus [10]): 85.83% | Activity (SN56): Active | Activity (Hippocampal neurone [11]): Active | Activity [2]: inactive | Activity [12]: inactive | Activity [13]: Active | Activity [14]: inactive | Activity [15]: inactive | Activity [16]: Active | Activity [17]: Active | Activity (T17 [6]): inactive | EC50 [5]: 20 nM

CC(C)=CCC[C@]1(C)C=Cc2c(O)c3c(c(CC=C(C)C)c2O1)O[C@]12C(=C[C@@H]4CC1C(C)(C)O[C@@]2(C/C=C(/C)C(N)=O)C4=O)C3=O [GAMBOGIC AMIDE]
Activity [18]: Active | Activity [19]: Active | Activity [20]: inactive | Activity [21]: inactive | Activity [22]: tde | Activity [23]: Dose-dependent effect | Activity (PC-12 [1]): Active | Activity (PC-12 [24]): Dose-dependent effect | Activity (PC-12 [25]): Active | Activity (Mus musculus [26]): 6.3% | Activity (Mus musculus [27]): 1.8% | Activity (HEK293): inactive | Activity [28]: inactive | Activity [29]: inactive | Activity [30]: inactive | Activity (SN56): Active | Activity (Hippocampal neurone [11]): Active | Activity (Hippocampal neurone [31]): Dose-dependent effect | Activity [2]: Active | Activity [32]: Active | Activity (Rattus norvegicus [33]): Active | Activity (Rattus norvegicus [34]): Active | Activity (Rattus norvegicus [35]): Active | Activity [36]: Active | Activity [12]: Active | Activity [37]: Active | Activity [38]: Active | Activity [39]: Active | Activity [16]: Active | Activity [17]: Active | Activity (TrkB-stable [3]): Active | Activity (TrkB-stable [4]): Active | Activity [40]: Active | Activity [41]: Active | Activity [42]: Active | EC50 [5]: 5 nM
